Results: ChEMBL document CHEMBL1122954, “Synthesis and antiallergic activity of some quinolinones and imidazoquinolinones” (1985)

Assays:
Type in all cases: functional
Rattus norvegicus [1] = test: Antiallergic activity determined by rat passive cutaneous anaphylaxis (PCA) assay when administered intraperitoneally at dose 60 mg/kg; settings: route intraperitoneal
Rattus norvegicus [2] = test: Antiallergic activity by rat passive cutaneous anaphylaxis (PCA) assay when administered perorally at dose 100 mg/kg; settings: route oral
Rattus norvegicus [3] = test: Percentage normal weight gain when dosed at 200 mg/kg on day one of the 2-week study in rat
Outline: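 Male Sprague-Dawley rats, fasted 16 h, given a single oral dose in 0.1% Methocel; controls got vehicle. Groups of 8–10, weighed daily at about the same time over 2 weeks. Gain over the first 4 days compared with expected gain from standard growth charts for age and strain. Mean % of normal weight gain ± standard error.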

Q: `CCOC(=O)c1cnc2c(N)cc(C)cc2c1O` was tested. Which Activity (Rattus norvegicus [1]) did it give?
A: -2

Q: Which Activity (Rattus norvegicus [1]) does the source give for `COC(=O)c1cc(=O)c2cccc3ncn1c32` here?
A: 16

Q: And the Activity (Rattus norvegicus [2])?
A: 1

Q: What about the Normal weight gain (Rattus norvegicus [3]) of the same compound?
A: 68%

Q: With `CCO/C(C)=N/c1cccc2c(O)cc(C(=O)OC)nc12` as the compound, how does the Activity (Rattus norvegicus [1]) read?
A: 24

Q: How did the Activity (Rattus norvegicus [1]) turn out when `CCOC(=O)c1cn2c(C)nc3cccc(c1=O)c32` was run?
A: 95

Q: What about the Activity (Rattus norvegicus [2]) of the same compound?
A: 83

Q: And the Normal weight gain (Rattus norvegicus [3])?
A: -49%

Q: Which results are given for `COC(=O)c1cc(O)c2cccc([N+](=O)[O-])c2n1`?
A: Activity (Rattus norvegicus [1]): 66; Activity (Rattus norvegicus [2]): 8; Normal weight gain (Rattus norvegicus [3]): 104%

Q: For `CCOC(=O)c1cnc2c([N+](=O)[O-])cccc2c1O`, which Activity (Rattus norvegicus [1]) is on record?
A: 13

Q: What about the Activity (Rattus norvegicus [2]) of the same compound?
A: -2

Q: What about the Normal weight gain (Rattus norvegicus [3]) of the same compound?
A: 106%

Q: With `COC(=O)c1cc(O)c2cccc(N)c2n1` as the compound, how does the Activity (Rattus norvegicus [1]) read?
A: 10

Q: What about the Activity (Rattus norvegicus [2]) of the same compound?
A: 3

Q: And the Normal weight gain (Rattus norvegicus [3])?
A: 100%

Q: With `CCOC(=O)c1cn2cnc3cc(C)cc(c1=O)c32` as the compound, how does the Activity (Rattus norvegicus [1]) read?
A: 3

Q: And the Activity (Rattus norvegicus [2])?
A: 70

Q: How did the Activity (Rattus norvegicus [1]) turn out when `O=CNc1cccc2c(O)cc(C(=O)O)nc12` was run?
A: 91

Q: And the Activity (Rattus norvegicus [2])?
A: 16

Q: `CCOC(=O)c1cnc2c(N)cccc2c1O` was tested. Which Activity (Rattus norvegicus [1]) did it give?
A: 19

Q: What about the Normal weight gain (Rattus norvegicus [3]) of the same compound?
A: 86%

Q: How did the Activity (Rattus norvegicus [1]) turn out when `O=CNc1cccc2c(O)c(C(=O)O)cnc12` was run?
A: 62

Q: And the Activity (Rattus norvegicus [2])?
A: 0

Q: What does the source list for `CCOC(=O)c1cnc2c(NC=O)cccc2c1O`?
A: Activity (Rattus norvegicus [1]): 67; Activity (Rattus norvegicus [2]): 76; Normal weight gain (Rattus norvegicus [3]): -26%

Q: With `CCOC(=O)c1cn2cnc3cccc(c1=O)c32` as the compound, how does the Activity (Rattus norvegicus [1]) read?
A: 100

Q: And the Activity (Rattus norvegicus [2])?
A: 70

Q: What about the Normal weight gain (Rattus norvegicus [3]) of the same compound?
A: -6%

Q: How did the Activity (Rattus norvegicus [1]) turn out when `O=C([O-])c1cc(=O)c2c(OCC(O)COc3cccc4oc(C(=O)[O-])cc(=O)c34)cccc2o1.[Na+].[Na+]` [CROMOLYN SODIUM] was run?
A: 100

Q: And the Activity (Rattus norvegicus [2])?
A: 2
